Experimental findings from ChEMBL document CHEMBL3593187, “Modified quaternary ammonium salts as potential antimalarial agents” (Bioorg Med Chem, 2015) are described below.

For test [1], the system named is Plasmodium falciparum. Put plainly: Resistance index, ratio of IC50 for chloroquine-resistant Plasmodium falciparum W2 to IC50 for chloroquine-sensitive Plasmodium falciparum D10. In kind it is functional. A digest of the protocol: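 Resistance index is the IC50 against W2 divided by the IC50 against D10. Each IC50 came from a 72 h pLDH growth assay (OD650) on asynchronous cultures at 1% haematocrit and 37 °C, with ≥3 independent experiments in duplicate.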

Test [2] relates to Plasmodium falciparum. Put plainly: Antiplasmodial activity against chloroquine-resistant Plasmodium falciparum W2 assessed as inhibition of parasite growth after 72 hrs by parasite lactate dehydrogenase assay. The format is functional, organism-based. As to conditions: W2, 72 h. A digest of the protocol: (§1)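 Asynchronous P. falciparum cultures (parasitaemia 1–1.5%, 1% final haematocrit, human type A-positive erythrocytes) in RPMI 1640 with 1% AlbuMaxII, 0.01% hypoxanthine, 20 mM Hepes and 2 mM glutamine. Cultures were exposed to serial dilutions (10 mg/mL stocks in water or DMSO) for 72 h at 37 °C under 1% O2/5% CO2/94% N2. Growth was read as pLDH activity (OD650), and IC50 is the mean ± SD of ≥3 independent experiments in duplicate.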

A short description of test [3]: Cytotoxicity against HMEC1 assessed as inhibition of cell proliferation after 72 hrs by MTT assay. As to conditions: Homo sapiens, HMEC-1, 72 h. In short, it runs like this:
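HMEC-1 cells grown in MCDB 131 with 10% fetal calf serum, 10 ng/mL EGF, hydrocortisone, 2 mM glutamine and 20 mM Hepes. Serial compound dilutions, 72 h at 37 °C in 5% CO2, then MTT for 3 h. Formazan dissolved in SDS/DMF lysing buffer (pH 4.7), read at 550 nm (ref 650 nm). IC50 from triplicates, at least three runs.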

Test [4] has as its system Plasmodium falciparum. The test can be described thus: Antiplasmodial activity against chloroquine-sensitive Plasmodium falciparum D10 assessed as inhibition of parasite growth after 72 hrs by parasite lactate dehydrogenase assay. The format is functional, organism-based. The following applies: D10, 72 h. In short, it runs like this: as §1
Test [5] can be described thus: Selectivity index, ratio of IC50 for HMEC1 to IC50 for chloroquine-sensitive Plasmodium falciparum D10. In short, it runs like this: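 Ratio of HMEC-1 IC50 (72 h MTT) to D10 IC50. […] Serial dilutions (final DMSO ≤1%), 72 h at 37 °C under 1% O2/5% CO2/94% N2. Growth read as pLDH activity (OD650). Mean of ≥3 experiments in duplicate.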
Test [6] is described as follows: Selectivity index, ratio of IC50 for HMEC1 to IC50 for chloroquine-resistant Plasmodium falciparum W2. A digest of the protocol: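 Selectivity index is the IC50 on HMEC-1 divided by the IC50 on W2. HMEC-1 cells were grown in MCDB 131 with 10% FCS, EGF, hydrocortisone and Hepes, then given serial dilutions for 72 h at 37 °C in 5% CO2. MTT was added for 3 h, formazan was dissolved in SDS/DMF lysis buffer at pH 4.7, and absorbance was read at 550/650 nm. Each test was run in triplicate at least three times.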

A value given as a limit tells only on which side of the number the result lay.

In the case of `C/C=C/C=C/C=C/C[N+](C)(C)CCCCCCCCCCCCCCCC.[I-]`, the “Ratio IC50” value in the test on Plasmodium falciparum [1] was 1.5; in test [5] it was 11; in test [6], 7. In addition, the IC50 in the test on Plasmodium falciparum [2] came out at 950 nM; in test [3], 7070 nM; in the test with Plasmodium falciparum [4], 620 nM.

For `C/C=C/C=C/C=C/C[N+](C)(CCCCCCCCCCCCCCCCCC)Cc1ccccc1.[I-]` (centres undefined), the “Ratio IC50” value in the test with Plasmodium falciparum [1] came to 1.3; in test [5], 15; in test [6], 11. Also, the 50% inhibitory concentration (IC50) is 610 nM in the test on Plasmodium falciparum [2], 7020 nM in test [3] and 450 nM in the test with Plasmodium falciparum [4].

With `C/C=C/C=C/C=C/C[N+](C)(C)CCCCCCCCCCCC.[I-]`, the “Ratio IC50” value with Plasmodium falciparum [1] is given as 1.1. For the same compound, the IC50 was 4710 nM in the test on Plasmodium falciparum [2], above 20000 nM in test [3] and 4280 nM in the test on Plasmodium falciparum [4].

With `C/C=C/C=C/C=C/C[N+](C)(C)CCCCCCCCCCCCCC.[I-]`, the “Ratio IC50” value came out at 2.5 in the test with Plasmodium falciparum [1], 36 in test [5] and 14 in test [6]. The IC50 in the test with Plasmodium falciparum [2] came out at 530 nM; in test [3], 7890 nM; in the test with Plasmodium falciparum [4] it was 210 nM.

Take `C/C=C/C=C/C=C/C[N+](C)(CCCCCCCCCCCCC)Cc1ccccc1.[I-]` (centres undefined): the “Ratio IC50” value with Plasmodium falciparum [1] was found to be 0.6; in test [5] it was 24; in test [6], 41. The IC50 with Plasmodium falciparum [2] is 520 nM; in test [3] it was 21200 nM; in the test with Plasmodium falciparum [4] it was 870 nM.

As for `CCN(CC)CCCC(C)Nc1ccnc2cc(Cl)ccc12` (centres undefined) [CHLOROQUINE], the IC50 in test [3] was above 20000 nM.

Consider `C/C=C/C=C/C=C/C[N+](C)(C)CCCCCCCCCCCCCCCCCC.[I-]`, for which the “Ratio IC50” value in the test with Plasmodium falciparum [1] was 1.3; in test [5], 14; in test [6], 10. The values for the IC50 (in the test with Plasmodium falciparum [2]; in test [3]; with Plasmodium falciparum [4]) were 1530 nM, 16700 nM and 1150 nM, respectively.

Take `C/C=C/C=C/C=C/C(=O)O`: the IC50 in the test on Plasmodium falciparum [2] and in the test on Plasmodium falciparum [4] was above 28400 nM throughout.

As for `C/C=C/C=C/C=C/C[N+](C)(CCCCCCCCCCCCCC)Cc1ccccc1.[I-]` (centres undefined), the “Ratio IC50” value was determined as 1.4 in the test on Plasmodium falciparum [1], 102 in test [5] and 75 in test [6]. Besides, the figures for the IC50 (in the test with Plasmodium falciparum [2]; in test [3]; with Plasmodium falciparum [4]) were 310 nM, 23000 nM and 220 nM, respectively.

On to `CCCCCCCCCCCC[N+](C)(C)CCCCCCCC.[Br-]`, for which the “Ratio IC50” value came out at 2.5 in the test on Plasmodium falciparum [1], 44 in test [5] and 18 in test [6]. The IC50 in the test with Plasmodium falciparum [2] is 480 nM; in test [3] it was 8690 nM; with Plasmodium falciparum [4], 190 nM.

As to `C/C=C/C=C/C=C/C[N+](C)(C)CCCCCCCCCCCCC.[I-]`, the “Ratio IC50” value in the test with Plasmodium falciparum [1] came out at 1.7; in test [5] it was 15; in test [6], 8. The IC50 came out at 630 nM with Plasmodium falciparum [2], 5630 nM in test [3] and 360 nM in the test with Plasmodium falciparum [4].

Regarding `C/C=C/C=C/C=C/C[N+](C)(CCCCCCCCCCCCCCCC)Cc1ccccc1` (centres undefined), the figures for the IC50 (with Plasmodium falciparum [2]; in test [3]; in the test with Plasmodium falciparum [4]) were above 8640 nM, 5990 nM and above 8640 nM, respectively.

With `C/C=C/C=C/C=C/C[N+](C)(CCCCCCCCCCCC)Cc1ccccc1.[I-]` (centres undefined), the “Ratio IC50” value with Plasmodium falciparum [1] is 1.2; in test [5] it was 23; in test [6] it was 18. For the same compound, the values for the IC50 (in the test on Plasmodium falciparum [2]; in test [3]; in the test on Plasmodium falciparum [4]) were 330 nM, 5900 nM and 250 nM, respectively.
